Assay type in all cases: functional
In one assay the test system is Klebsiella pneumoniae. Put plainly: Antibacterial activity against Klebsiella pneumoniae ATCC 10031 assessed as growth inhibition after 18 hrs by agar dilution method. The settings on record: ATCC 10031, 18 h. In short, it runs like this:
(§1)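 MIC read by conventional agar dilution. Compounds were dissolved at 10.0 mg in 1 mL DMSO and diluted with 9 mL distilled water to make the stock. Two-fold serial dilutions were made in molten sterile Mueller-Hinton agar, with final levels starting at 100, 50, 25, 12.5, 6.25, 3.13, 1.56 and lower.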
In general terms: Agar dilution tests growth on a series of plates holding different concentrations.

A further assay concerns Escherichia coli. Put plainly: Antibacterial activity against Escherichia coli ATCC 8739 assessed as growth inhibition after 18 hrs by agar dilution method. Particulars: ATCC 8739, 18 h. In short, it runs like this:
as §1

The subject of assay [1] is Pseudomonas aeruginosa. Briefly: Antibacterial activity against Pseudomonas aeruginosa ATCC 9027 assessed as growth inhibition after 18 hrs by agar dilution method. The settings on record: ATCC 9027, 18 h. A digest of the protocol: as §1
A further assay relates to Bacillus spizizenii. Put plainly: Antibacterial activity against Bacillus subtilis ATCC 6633 assessed as growth inhibition after 18 hrs by agar dilution method. Particulars: ATCC 6633, 18 h. In short, it runs like this:
as §1

The test system of assay [2] is Staphylococcus epidermidis. Briefly: Antibacterial activity against Staphylococcus epidermidis ATCC 12228 assessed as growth inhibition after 18 hrs by agar dilution method. The settings on record: ATCC 12228, 18 h. In short, it runs like this:
as §1

Assay [3] concerns Staphylococcus aureus. Briefly: Antibacterial activity against Staphylococcus aureus ATCC 6538 assessed as growth inhibition after 18 hrs by agar dilution method. The settings on record: ATCC 6538, 18 h. In short, it runs like this:
as §1

Assay [4] deals with Pseudomonas aeruginosa. Briefly: Potency index, ratio of norfloxacin MIC to compound MIC for Pseudomonas aeruginosa ATCC 9027.
Assay [5] has as its system Staphylococcus aureus. Briefly: Potency index, ratio of norfloxacin MIC to compound MIC for Staphylococcus aureus ATCC 6538.

Values after ≈ are worked out from the molar mass of the structure shown.

Consider `COc1c(N2CCN(Cc3oc(CO)cc(=O)c3O)C(C)C2)c(F)cc2c(=O)c(C(=O)O)cn(C3CC3)c12` (stereo unspecified), for which the MIC – broadly, the lowest concentration found to suppress growth – stood at 1.56 µg/mL (≈ 2.95 µM) with Klebsiella pneumoniae; 0.39 µg/mL (≈ 0.737 µM) in the assay on Escherichia coli; 0.78 µg/mL (≈ 1.47 µM) with Pseudomonas aeruginosa [1]; 3.12 µg/mL (≈ 5.9 µM) with Bacillus spizizenii; 3.12 µg/mL (≈ 5.9 µM) in assay [2]; 0.78 µg/mL (≈ 1.47 µM) in the assay with Staphylococcus aureus [3].

For `CCn1cc(C(=O)O)c(=O)c2cc(F)c(N3CCNCC3)cc21` [NORFLOXACIN], the minimum inhibitory concentration (MIC) in the assay on Klebsiella pneumoniae came out at 0.39 µg/mL (≈ 1.22 µM); in the assay on Escherichia coli, 0.195 µg/mL (≈ 0.611 µM); in the assay with Pseudomonas aeruginosa [1] it was 1.56 µg/mL (≈ 4.89 µM); with Bacillus spizizenii it was 0.195 µg/mL (≈ 0.611 µM); in assay [2] it was 0.39 µg/mL (≈ 1.22 µM); in the assay with Staphylococcus aureus [3], 0.39 µg/mL (≈ 1.22 µM).

For the compound `CCn1cc(C(=O)O)c(=O)c2cc(F)c(N3CCN(Cc4oc(CO)cc(=O)c4O)CC3)nc21`, the MIC was 12.5 µg/mL (≈ 26.3 µM) in the assay on Klebsiella pneumoniae; 1.56 µg/mL (≈ 3.29 µM) in the assay on Escherichia coli; 12.5 µg/mL (≈ 26.3 µM) in the assay on Pseudomonas aeruginosa [1]; 12.5 µg/mL (≈ 26.3 µM) with Bacillus spizizenii; 12.5 µg/mL (≈ 26.3 µM) in assay [2]; 6.25 µg/mL (≈ 13.2 µM) in the assay with Staphylococcus aureus [3].

Consider `CCn1cc(C(=O)O)c(=O)c2cc(F)c(N3CCN(Cc4oc(CO)cc(=O)c4O)C(C)C3)c(F)c21` (racemic), for which the minimal inhibitory concentration (MIC) in the assay with Klebsiella pneumoniae worked out at 1.56 µg/mL (≈ 3.09 µM); with Escherichia coli it was 0.39 µg/mL (≈ 0.772 µM); in the assay on Pseudomonas aeruginosa [1], 3.12 µg/mL (≈ 6.18 µM); in the assay on Bacillus spizizenii, 3.12 µg/mL (≈ 6.18 µM); in assay [2] it was 6.25 µg/mL (≈ 12.4 µM); in the assay on Staphylococcus aureus [3], 3.12 µg/mL (≈ 6.18 µM).

In the case of `O=C(O)c1cn(C2CC2)c2cc(N3CCN(Cc4oc(CO)cc(=O)c4O)CC3)c(F)cc2c1=O`, the MIC was 1.56 µg/mL (≈ 3.21 µM) in the assay with Klebsiella pneumoniae; 0.78 µg/mL (≈ 1.61 µM) in the assay on Escherichia coli; 1.56 µg/mL (≈ 3.21 µM) in the assay on Pseudomonas aeruginosa [1]; 3.12 µg/mL (≈ 6.44 µM) with Bacillus spizizenii; 3.12 µg/mL (≈ 6.44 µM) in assay [2]; 1.56 µg/mL (≈ 3.21 µM) in the assay with Staphylococcus aureus [3].

Turning to `CCn1cc(C(=O)O)c(=O)c2cc(F)c(N3CCN(Cc4oc(CO)cc(=O)c4O)CC3)cc21`, the MIC was found to be 1.56 µg/mL (≈ 3.29 µM) with Klebsiella pneumoniae; 0.78 µg/mL (≈ 1.65 µM) in the assay on Escherichia coli; 3.12 µg/mL (≈ 6.6 µM) in the assay on Pseudomonas aeruginosa [1]; 0.78 µg/mL (≈ 1.65 µM) in the assay with Bacillus spizizenii; 6.25 µg/mL (≈ 13.2 µM) in assay [2]; 3.12 µg/mL (≈ 6.6 µM) in the assay with Staphylococcus aureus [3].

Turning to `COc1c(N2CCN(Cc3oc(CCl)cc(=O)c3O)C(C)C2)c(F)cc2c(=O)c(C(=O)O)cn(C3CC3)c12` (stereo unspecified), the minimal inhibitory concentration (MIC) with Klebsiella pneumoniae stood at 1.56 µg/mL (≈ 2.85 µM); with Escherichia coli, 1.56 µg/mL (≈ 2.85 µM); in the assay on Pseudomonas aeruginosa [1], 0.78 µg/mL (≈ 1.42 µM); in the assay with Bacillus spizizenii it was 1.56 µg/mL (≈ 2.85 µM); in assay [2], 1.56 µg/mL (≈ 2.85 µM); with Staphylococcus aureus [3] it was 0.39 µg/mL (≈ 0.712 µM).

As to `CCn1cc(C(=O)O)c(=O)c2cc(F)c(N3CCN(Cc4oc(CCl)cc(=O)c4O)CC3)cc21`, the MIC in the assay with Klebsiella pneumoniae turned out to be 0.78 µg/mL (≈ 1.59 µM); with Escherichia coli, 0.39 µg/mL (≈ 0.793 µM); in the assay with Pseudomonas aeruginosa [1] it was 1.56 µg/mL (≈ 3.17 µM); in the assay with Bacillus spizizenii, 1.56 µg/mL (≈ 3.17 µM); in assay [2] it was 1.56 µg/mL (≈ 3.17 µM); in the assay on Staphylococcus aureus [3], 1.56 µg/mL (≈ 3.17 µM).

In the case of `O=C(O)c1cn(C2CC2)c2cc(N3CCN(Cc4oc(CCl)cc(=O)c4O)CC3)c(F)cc2c1=O`, the Ratio is reported as 8 in the assay with Pseudomonas aeruginosa [4] and 4 in the assay with Staphylococcus aureus [5]. In addition, the MIC in the assay with Klebsiella pneumoniae amounted to 0.195 µg/mL (≈ 0.387 µM); in the assay with Escherichia coli, 0.78 µg/mL (≈ 1.55 µM); in the assay on Pseudomonas aeruginosa [1], 0.195 µg/mL (≈ 0.387 µM); with Bacillus spizizenii, 0.39 µg/mL (≈ 0.774 µM); in assay [2], 0.39 µg/mL (≈ 0.774 µM); with Staphylococcus aureus [3] it was 0.097 µg/mL (≈ 0.192 µM).
